These results are taken from ChEMBL document CHEMBL1158601, “Discovery of a novel series of CXCR3 antagonists” (Bioorg Med Chem Lett, 2010).

Structures are written as SMILES. In brackets after ≈: the same amount, converted by molar mass. Activity calls are given as the source filed them. Some results are limits rather than exact numbers.

Series [1] has as its target T1, C-X-C chemokine receptor type 3 (Homo sapiens, UniProt P49682).
T1 sequence (P49682 whole entry): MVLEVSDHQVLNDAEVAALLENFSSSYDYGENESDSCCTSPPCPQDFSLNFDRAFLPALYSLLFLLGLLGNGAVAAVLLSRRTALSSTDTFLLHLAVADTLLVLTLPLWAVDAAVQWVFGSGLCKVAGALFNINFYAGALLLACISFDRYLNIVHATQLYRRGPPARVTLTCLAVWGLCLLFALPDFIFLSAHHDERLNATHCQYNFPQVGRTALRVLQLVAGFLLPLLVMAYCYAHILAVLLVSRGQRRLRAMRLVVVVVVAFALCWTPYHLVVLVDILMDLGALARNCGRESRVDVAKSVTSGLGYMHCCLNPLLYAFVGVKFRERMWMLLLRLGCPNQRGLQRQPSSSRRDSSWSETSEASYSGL
Description: Displacement of labeled ITAC from CXCR3.

In series [2] the target is T2, C-X-C chemokine receptor type 3 (Homo sapiens) (UniProt P49682).
T2 sequence (whole entry): T1 sequence (P49682 whole entry)
Description: Antagonist activity at CXCR3 assessed as inhibition of IP10-induced GTPgammaS binding. The class given is functional. A general note: GTPγS is a poorly hydrolysed GTP analogue; its binding reports G protein activation.

The nature of series [3]: Intrinsic clearance in human liver microsomes assessed per mg of protein. It counts as ADME, Microsome. An outline of the steps: (§1)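 Intrinsic clearance from stability in human and rat liver microsomes, expressed as µL/min/mg protein.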
In general terms: Liver microsomes are a subcellular fraction often used to study metabolism.

Series [4] can be described thus: Intrinsic clearance in rat liver microsomes assessed per mg of protein. The class given is ADME, Microsome. The essentials:
as §1

Series [5] can be described thus: Apparent permeability across human Caco-2 cells. The class given is ADME, cell-based. (Caco-2 monolayers are a common model of the intestinal barrier.)
Series [6] can be described thus: Nephelometric kinetic solubility in PBS. The class given is physicochemical.
Series [7] can be described thus: Lipophilicity, log P of the compound. The class given is physicochemical. The conditions noted are these: octanol/water.
Series [8] in a line: Chemical stability at pH 1. The class given is physicochemical. The conditions noted are these: buffer.
Series [9] addresses T1, C-X-C chemokine receptor type 3. Nature of the series: Displacement of labeled IP10 from CXCR3.
Series [10] addresses T2, C-X-C chemokine receptor type 3 (Homo sapiens). Description: Antagonist activity at CXCR3 assessed as inhibition of ITAC-induced GTPgammaS binding. The class given is functional.
Series [11] shares this target. Description: Antagonist activity at human CXCR3 expressed in mouse L1.2 cells assessed as inhibition of ITAC-induced chemotaxis after 4 hrs. The class given is functional, cell-based.
The nature of series [12]: Intrinsic clearance in mouse liver microsomes assessed per mg of protein. It counts as ADME, Microsome.
The target in series [13] is T3, C-X-C chemokine receptor type 5 (Homo sapiens) (UniProt P32302).
T3 sequence (whole entry): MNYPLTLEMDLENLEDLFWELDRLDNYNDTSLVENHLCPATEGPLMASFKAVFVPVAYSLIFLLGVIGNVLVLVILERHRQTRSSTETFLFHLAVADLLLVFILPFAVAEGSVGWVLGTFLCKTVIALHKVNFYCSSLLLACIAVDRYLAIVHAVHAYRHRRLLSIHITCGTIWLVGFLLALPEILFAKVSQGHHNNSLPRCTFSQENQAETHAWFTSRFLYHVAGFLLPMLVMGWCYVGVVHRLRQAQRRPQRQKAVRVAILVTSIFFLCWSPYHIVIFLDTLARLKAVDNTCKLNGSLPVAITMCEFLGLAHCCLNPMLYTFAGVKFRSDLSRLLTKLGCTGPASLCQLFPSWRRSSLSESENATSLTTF
Description: Antagonist activity at human CXCR5 expressed in mouse L1.2 cells assessed as inhibition of CXCL13-induced chemotaxis up to 10 uM after 4 hrs. It counts as functional, cell-based. An outline of the steps:
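Counter-screen chemotaxis: CXCR5-overexpressing L1.2 cells stimulated with CXCL13, test compounds up to 10 µM.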

A short description of series [14]: Aqueous solubility at pH 7.4. The class given is physicochemical. The conditions noted are these: buffer. An outline of the steps: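 Aqueous solubility measured at pH 7.4.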
The nature of series [15]: Clearance in mouse at 0.2 mg/kg, iv. The class given is ADME, organism-based. More on the design: dose 0.2 mg/kg, route intravenous. The conditions noted are these: in vivo.
The subject of series [16] is Mus musculus. Nature of the series: Clearance in mouse assessed as liver blood flow at 0.2 mg/kg, iv. It counts as ADME, organism-based. More on the design: dose 0.2 mg/kg, route intravenous. The conditions noted are these: in vivo.
Series [17] can be described thus: Volume of distribution at steady state in mouse at 0.2 mg/kg, iv. The class given is ADME, organism-based. Details: dose 0.2 mg/kg, route intravenous. The conditions noted are these: in vivo, read-out: Vdss.
Series [18] in a line: Bioavailability in mouse at 10 mg/kg, po. The class given is ADME, organism-based. The note with it: in vivo.
The nature of series [19]: Half life in mouse at 10 mg/kg, po. It counts as ADME, organism-based. More on the design: dose 10 mg/kg, route oral. The note with it: in vivo.

Usually Ki stands for a dissociation constant, usually derived from enzyme kinetics or from competition with a known ligand. As usually defined, the microsomal CLint is the rate of metabolic loss divided by the concentration. Low readings indicate slow turnover, high ones rapid turnover. Broadly, the Papp is the rate of passage across a membrane or cell layer, normalised by area and donor concentration. What is called solubility (kinetic) is the concentration staying in solution when a stock, usually in DMSO, is diluted into the medium. Broadly, the logP is a log measure of how a compound divides between an organic and an aqueous phase. Take `CC(=O)Nc1cccc(/C(C)=N\NC(=O)c2ccc(CN(Cc3ccccc3)S(=O)(=O)c3ccc(Cl)cc3)cc2)c1`: the inhibitory constant (Ki) in [1] is 211 nM; in series [9] it was 348 nM. Moreover, the Activity in [2] was 99 nM; in series [10], 128 nM; in series [11], 1810 nM. Further, the results for the microsomal CLint in [3] and in series [4] were 92 µL/min/mg and 219 µL/min/mg, respectively. The Papp in series [5] worked out at 0.1 ×10⁻⁶ cm/s. The compound also displayed a solubility (kinetic) in series [6] of 11.9 µM (≈ 7.01 µg/mL). Further, the logP in series [7] came out at 4.8. Besides, the Stability entry in series [8] was “Unstable”.
What is called solubility is how much of the substance goes into solution per volume. A low value points to little dissolved substance. The term clearance denotes the rate of elimination divided by the concentration. Higher therefore signals a high capacity for elimination. As usually defined, the bioavailability is dose-corrected exposure relative to a reference, in per cent. High values mean good availability, low ones poor availability. In general, half-life refers to the time needed for the level to fall by half in the phase considered. Read a high half-life as slow decline. In turn, `N#Cc1ccc(S(=O)(=O)N(Cc2ccc(-c3nnn[nH]3)c(F)c2)Cc2ccccc2F)cc1` displayed a microsomal CLint in series [12] of 17 µL/min/mg. The result in series [13] was inactive. The compound also came in with a solubility in series [14] of more than 100 µM. This compound gave a clearance in series [15] of 28.3 mL/min/kg. For the same compound, the “Fraction of Liver Blood Flow” value in series [16] is 30%. In addition, the Vd in [17] came out at 1 L/kg. Besides, the bioavailability in [18] was found to be 83%. Besides, in series [19], the half-life was 1 h.
